Active and inactive are the calls of the source. The calls are words filed in the database; no cut-off is given here.
Tests used:
[1] = Dissociation constant, pKa of the compound; format: physicochemical
[2] = Cytotoxicity against primary rabbit kidney cells assessed as change in cell morphology; format: cell-based, Oryctolagus cuniculus
[3] = test system: Human alphaherpesvirus 1; assay: Antiviral activity against HSV1 KOS infected in human skin fibroblasts assessed as inhibition of virus-induced cytopathogenicity; format: functional, organism-based
[4] = Cytotoxicity against human skin fibroblasts assessed as inhibition of DNA synthesis by labeled thymidine/2'-deoxyuridine assay; settings: skin fibroblast
Summary of the method: (§1)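 DNA synthesis in cultures (primary rabbit kidney cells or human skin fibroblasts) exposed to the analogues was monitored by incorporation of labeled thymidine or labeled 2'-deoxyuridine.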

[5] = Cytotoxicity against human skin fibroblasts assessed as change in cell morphology; settings: skin fibroblast
[6] = Cytotoxicity against primary rabbit kidney cells assessed as inhibition of DNA synthesis by labeled thymidine/2'-deoxyuridine assay; format: cell-based, Oryctolagus cuniculus; summary of the method: as §1
[7] = test system: Human alphaherpesvirus 1; assay: Antiviral activity against HSV1 KOS infected in primary rabbit kidney cells assessed as inhibition of virus-induced cytopathogenicity; format: functional
[8] = test system: Vesicular stomatitis virus; assay: Antiviral activity against Vesicular stomatitis virus infected in primary rabbit kidney cells assessed as inhibition of virus-induced cytopathogenicity; format: functional

SMILES	pKa [1]	Activity [2]	Antiviral activity [3]	Activity [4]	Activity [5]	Activity [6]	ID50 [7]	ID50 [8] [×10⁻⁴ M]
O=c1[nH]c(=O)n([C@@H]2O[C@H](CO)[C@@H](O)[C@@H]2O)cc1Br	8	–	–	–	–	–	–	–
N#Cc1cn([C@@H]2O[C@H](CO)[C@@H](O)[C@@H]2O)c(=O)[nH]c1=O	6.8	Non-toxic	Active	Non-toxic	Non-toxic	Non-toxic	>3.7 ×10⁻⁴ M	>1
O=c1ccn([C@@H]2O[C@H](CO)[C@@H](O)[C@@H]2O)c(=O)[nH]1 [ARAURIDINE]	–	Non-toxic	Active	–	Non-toxic	–	4.1 ×10⁻⁵ M	>1
O=c1[nH]c(=O)n([C@@H]2O[C@H](CO)[C@@H](O)[C@@H]2O)cc1I	8	–	–	–	–	–	–	–
O=c1[nH]c(=O)n([C@@H]2O[C@H](CO)[C@@H](O)[C@@H]2O)cc1O	7.8	Non-toxic	Active	Non-toxic	Non-toxic	Non-toxic	>3.9 ×10⁻⁴ M	>1
O=c1[nH]c(=O)n([C@@H]2O[C@H](CO)[C@@H](O)[C@@H]2O)cc1[N+](=O)[O-]	5.7	Non-toxic	Active	Non-toxic	Non-toxic	Non-toxic	>6.9 ×10⁻⁴ M	>1
Cc1cn([C@@H]2O[C@H](CO)[C@@H](O)[C@@H]2O)c(=O)[nH]c1=O	–	Non-toxic	Active	–	Non-toxic	–	3.9 ×10⁻⁷ M	>1

— ChEMBL document CHEMBL3227984, “5-Substituted uracil arabinonucleosides as potential antiviral agents” (J Med Chem, 1979)
